From ChEMBL document CHEMBL1151249, “Cytotoxic and antimicrobial constituents of the bark of Diospyros maritima collected in two geographical locations in Indonesia” (J Nat Prod, 2004)
In brackets after ≈: the same amount, converted by molar mass.

Key:
Candida albicans [1] = experiment: Antifungal activity against Candida albicans after 18 hrs by zone-of-inhibition assay; assay type: functional, organism-based; conditions: for IC50: Candida albicans, 18 h
Cryptococcus neoformans [2] = experiment: Antifungal activity against Cryptococcus neoformans after 18 hrs by zone-of-inhibition assay; assay type: functional, organism-based; conditions: for IC50: Cryptococcus neoformans, 18 h
[3] = tested on: Mycolicibacterium smegmatis; experiment: Antimicrobial activity against Mycobacterium smegmatis after 18 hrs by zone-of-inhibition assay; assay type: functional, organism-based
Lu1 = experiment: Cytotoxicity against human Lu1 cells; assay type: functional; conditions: read-out: ED50 (the source's name)
Aspergillus niger [4] = experiment: Antifungal activity against Aspergillus niger after 18 hrs by zone-of-inhibition assay; assay type: functional, organism-based
Candida albicans [5] = experiment: Antimicrobial activity against Candida albicans assessed as 99.9 % growth inhibition after 18 hrs by zone-of-inhibition assay; assay type: functional
Micrococcus luteus [6] = experiment: Antimicrobial activity against Micrococcus luteus after 18 hrs by zone-of-inhibition assay; assay type: functional, organism-based
[7] = tested on: Mycolicibacterium smegmatis; experiment: Antimicrobial activity against Mycobacterium smegmatis assessed as 99.9 % growth inhibition after 18 hrs by zone-of-inhibition assay; assay type: functional
Staphylococcus aureus [8] = experiment: Antimicrobial activity against Staphylococcus aureus after 18 hrs by zone-of-inhibition assay; assay type: functional, organism-based
Micrococcus luteus [9] = experiment: Antimicrobial activity against Micrococcus luteus assessed as 99.9 % growth inhibition after 18 hrs by zone-of-inhibition assay; assay type: functional
Saccharomyces cerevisiae [10] = experiment: Antifungal activity against Saccharomyces cerevisiae after 18 hrs by zone-of-inhibition assay; assay type: functional, organism-based
Staphylococcus aureus [11] = experiment: Antimicrobial activity against Staphylococcus aureus assessed as 99.9 % growth inhibition after 18 hrs by zone-of-inhibition assay; assay type: functional
LNCaP = experiment: Cytotoxicity against human LNCAP cells; assay type: functional; conditions: read-out: ED50 (the source's name)
Saccharomyces cerevisiae [12] = experiment: Antifungal activity against Saccharomyces cerevisiae assessed as 99.9 % growth inhibition after 18 hrs by zone-of-inhibition assay; assay type: functional
[13] = Cytotoxicity against human HUVEC; assay type: cell-based; conditions: HUVEC cells, read-out: ED50 (the source's name)
Aspergillus niger [14] = experiment: Antifungal activity against Aspergillus niger assessed as 99.9 % growth inhibition after 18 hrs by zone-of-inhibition assay; assay type: functional
KB = experiment: Cytotoxicity against human KB cells; assay type: functional, cell-based
Mycobacterium avium [15] = experiment: Antimicrobial activity against Mycobacterium avium after 18 hrs by zone-of-inhibition assay; assay type: functional, organism-based
Cryptococcus neoformans [16] = experiment: Antifungal activity against Cryptococcus neoformans assessed as 99.9 % growth inhibition after 18 hrs by zone-of-inhibition assay; assay type: functional
Mycobacterium avium [17] = experiment: Antimicrobial activity against Mycobacterium avium assessed as 99.9 % growth inhibition after 18 hrs by zone-of-inhibition assay; assay type: functional
Mus musculus [18] = experiment: Toxicity in human LU1 cell xenografted mouse assessed as body weight loss at 5 mg/kg; assay type: organism-based; design: dose 5 mg/kg; conditions: in vivo
Summary of the method: (§1)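 In vivo hollow fiber assay in mice, with KB, LNCaP or Lu1 cancer cells at intraperitoneal and subcutaneous sites. Doses ranged from 1.25 to 10 mg/kg, with six mice per dose group. Body weight and deaths were recorded alongside tumor-cell growth inhibition.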

Mus musculus [19] = experiment: Toxicity in human LNCaP cell xenografted mouse assessed as body weight loss at 5 mg/kg; assay type: organism-based; design: dose 5 mg/kg; conditions: in vivo; summary of the method: as §1
Mus musculus [20] = experiment: Toxicity in human KB cell xenografted mouse assessed as body weight loss at 5 mg/kg; assay type: organism-based; design: dose 5 mg/kg; conditions: in vivo; summary of the method: as §1
[21] = read-out: ED50 (the source's name)

Compound	IC50 (Candida albicans [1]) [µg/mL]	IC50 (Cryptococcus neoformans [2]) [µg/mL]	IC50 [3] [µg/mL]	EC50 (Lu1) [µg/mL]	IC50 (Aspergillus niger [4]) [µg/mL]	Activity (Candida albicans [5]) [µg/mL]	IC50 (Micrococcus luteus [6]) [µg/mL]	Activity [7] [µg/mL]	IC50 (Staphylococcus aureus [8]) [µg/mL]	Activity (Micrococcus luteus [9]) [µg/mL]	IC50 (Saccharomyces cerevisiae [10]) [µg/mL]	Activity (Staphylococcus aureus [11]) [µg/mL]	EC50 (LNCaP) [µg/mL]	Activity (Saccharomyces cerevisiae [12]) [µg/mL]	CC50 [13] [µg/mL]	Activity (Aspergillus niger [14]) [µg/mL]	EC50 (KB; [21]) [µg/mL]	IC50 (Mycobacterium avium [15]) [µg/mL]	Activity (Cryptococcus neoformans [16]) [µg/mL]	other results
COC1=CC(=O)c2c(O)cc(C)cc2C1=O	100 (≈ 458 µM)	50 (≈ 229 µM)	50 (≈ 229 µM)	0.2 (≈ 0.917 µM)	100 (≈ 458 µM)	800	50 (≈ 229 µM)	800	200 (≈ 917 µM)	800	50 (≈ 229 µM)	400	3.4 (≈ 15.6 µM)	200	2 (≈ 9.17 µM)	>1000	1.9 (≈ 8.71 µM)	50 (≈ 229 µM)	200	
COC1=CC(=O)c2cc(C)cc(O)c2C1=O	> 1000	> 1000	> 1000	1.8 (≈ 8.25 µM)	> 1000	>1000	700 (≈ 3210 µM)	>1000	> 1000	>1000	> 1000	>1000	4.1 (≈ 18.8 µM)	>1000	5.5 (≈ 25.2 µM)	>1000	2.4 (≈ 11 µM)	700 (≈ 3210 µM)	>1000	
COc1c(O)cc2ccc(=O)oc2c1OC	> 1000	> 1000	> 1000	> 5	> 1000	>1000	> 1000	>1000	> 1000	>1000	> 1000	>1000	> 5	>1000	> 5	>1000	> 5	> 1000	>1000	
COC(=O)c1c(O)cc(C)cc1O	> 1000	> 1000	> 1000	> 5	> 1000	>1000	> 1000	>1000	> 1000	>1000	> 1000	>1000	> 5	>1000	> 5	>1000	> 5	> 1000	>1000	
Cc1cc(O)c2c(c1)[C@@H](O)CCC2=O [4S-SHINANOLONE]	> 1000	> 1000	> 1000	> 5	> 1000	>1000	> 1000	>1000	> 1000	>1000	> 1000	>1000	> 5	>1000	> 5	>1000	> 5	> 1000	>1000	
C=C(C)[C@@H]1CC[C@]2(CO)CC[C@]3(C)[C@H](CC[C@@H]4[C@@]5(C)CC[C@H](O)C(C)(C)[C@@H]5CC[C@]43C)[C@@H]12 [BETULIN]				> 5									> 5		> 5		> 5			
CC[C@@]1(O)C(=O)OCc2c1cc1n(c2=O)Cc2cc3ccccc3nc2-1 [CAMPTOTHECIN]																				EC50 (KB; read-out: EC50): 0.01 µg/mL (≈ 0.0287 µM)
CC1=CC(=O)c2c(ccc(C3=C(C)C(=O)c4cccc(O)c4C3=O)c2O)C1=O [CHITRANONE]	10 (≈ 26.7 µM)	3 (≈ 8.01 µM)	6 (≈ 16 µM)	1.1 (≈ 2.94 µM)	6 (≈ 16 µM)	>1000	10 (≈ 26.7 µM)	20	90 (≈ 240 µM)	>1000	3 (≈ 8.01 µM)	>1000	2.2 (≈ 5.88 µM)	10	2.1 (≈ 5.61 µM)	>1000	0.3 (≈ 0.801 µM)	5 (≈ 13.4 µM)	10	Activity (Mycobacterium avium [17]): 90 µg/mL
C=C(C)[C@@H]1CC[C@]2(C)CC[C@]3(C)[C@H](CC[C@@H]4[C@@]5(C)CC[C@H](O)C(C)(C)[C@@H]5CC[C@]43C)[C@@H]12 [LUPEOL]	> 1000	> 1000	> 1000	> 5	> 1000	>1000	> 1000	>1000	> 1000	>1000	> 1000	>1000	> 5	>1000	> 5	>1000	> 5	> 1000	>1000	
COc1cc2c[n+](C)c3c4cc5c(cc4ccc3c2cc1OC)OCO5.[Cl-] [NITIDINE CHLORIDE]			1000		3000	200	200	>5000	300	5000	300	5000		3000		>5000		3000	300	Activity (Candida albicans [1]): 20 µg/mL; Activity (Cryptococcus neoformans [2]): 80 µg/mL
CC1=CC(=O)c2c(O)cccc2C1=O [PLUMBAGIN]	9 (≈ 47.8 µM)	20 (≈ 106 µM)	300 (≈ 1590 µM)	0.3 (≈ 1.59 µM)	20 (≈ 106 µM)	>1000	80 (≈ 425 µM)	>1000	100 (≈ 531 µM)	600	10 (≈ 53.1 µM)	600	0.4 (≈ 2.13 µM)	40	0.4 (≈ 2.13 µM)	400	0.3 (≈ 1.59 µM)	600 (≈ 3190 µM)	40	Activity (Mus musculus [18]): Toxic; Activity (Mus musculus [19]): Toxic; Activity (Mycobacterium avium [17]): >1000 µg/mL; Activity (Mus musculus [20]): Toxic
Cc1cc(O)c2c(c1)C(=O)C=CC2=O [RAMENTACEONE]	0.3 (≈ 1.59 µM)	0.3 (≈ 1.59 µM)	40 (≈ 213 µM)	13.2 (≈ 70.1 µM)	5 (≈ 26.6 µM)	20	20 (≈ 106 µM)	600	200 (≈ 1060 µM)	1000	0.3 (≈ 1.59 µM)	>1000	3.7 (≈ 19.7 µM)	1	5.7 (≈ 30.3 µM)	300	4.1 (≈ 21.8 µM)	5 (≈ 26.6 µM)	1	
COc1cc2ccc(=O)oc2cc1O [SCOPOLETIN]	> 1000	> 1000	> 1000	> 5	> 1000	>1000	> 1000	>1000	> 1000	>1000	> 1000	>1000	> 5	>1000	> 5	>1000	> 5	> 1000	>1000	
CC12C(=O)c3cccc(O)c3C(=O)C1CC1=C2C(=O)c2c(O)cccc2C1=O (centres undefined) [ZEYLANONE]	3 (≈ 8.01 µM)	10 (≈ 26.7 µM)	50 (≈ 134 µM)	14.5 (≈ 38.7 µM)	30 (≈ 80.1 µM)	3	50 (≈ 134 µM)	400	6 (≈ 16 µM)	>800	10 (≈ 26.7 µM)	>800	3.3 (≈ 8.82 µM)	500	3.3 (≈ 8.82 µM)	>800	2.1 (≈ 5.61 µM)	200 (≈ 534 µM)	100	
